These results are taken from publication PMC3378255 (ACS chemical neuroscience, 2012).

Where two headings read alike, the source gives them in different places.

In data set [1] the test system is 44 GPCR and other molecular targets. Kind of data set: PDSP binding assay panel of 44 GPCR and other molecular targets. In a few lines:
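The Psychoactive Drug Screening Program ran radioligand binding assays across 44 GPCR and other targets. Test compounds were first screened at a single 10 μM concentration. Those showing significant activity then went to Ki determination.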

Data set [2] is described as follows: Plasma protein binding, mouse. It is filed as in vitro ADME.
The target in another data set is KOR (Homo sapiens, UniProt P41145). Description: PDSP radioligand binding assay, KOR.
Data set [3] relates to Fa2N-4 immortalized human hepatocytes. Kind of data set: Hepatic toxicity. To be noted: in words. It is filed as cell-based.
Data set [4] in a line: Plasma protein binding, human. The conditions noted are these: for bound to both human and mouse plasma: human and mouse plasma together; for plasma protein binding (% Bound): human. It is filed as in vitro ADME.
For data set [5] the following is noted: mouse, microsomes, 1 h.

For orientation: Ki means the dissociation constant of the complex between target and ligand, obtained from inhibition or displacement.

KOR, sequence (P41145 whole entry): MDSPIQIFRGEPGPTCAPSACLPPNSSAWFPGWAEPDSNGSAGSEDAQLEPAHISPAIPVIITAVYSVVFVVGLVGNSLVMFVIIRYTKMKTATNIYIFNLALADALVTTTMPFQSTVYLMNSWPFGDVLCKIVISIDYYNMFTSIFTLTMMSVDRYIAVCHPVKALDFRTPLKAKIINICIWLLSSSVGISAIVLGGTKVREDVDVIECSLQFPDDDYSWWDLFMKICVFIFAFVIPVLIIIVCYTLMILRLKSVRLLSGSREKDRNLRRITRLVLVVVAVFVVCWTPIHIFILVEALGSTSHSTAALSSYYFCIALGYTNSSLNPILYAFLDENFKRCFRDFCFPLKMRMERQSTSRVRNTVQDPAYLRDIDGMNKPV

In the case of `O=C(c1ccccn1)N(Cc1cccs1)C1(C(=O)NC2CCCCC2)CCCCC1` [1{1}, N-(1-(Cyclohexylcarbamoyl)cyclohexyl)-N-(thiophen-2-ylmethyl)picolinamide], the “affinity across the PDSP assay panel” value in data set [1] (in words, concentrations up to 10,000 nM) was “affinity only for the opioid receptors”. The “plasma protein binding (% Bound)” value stood at 94.05 % Bound in data set [2] (1µM), 90.70 % Bound in data set [2] (10µM), 99.59 % Bound in data set [4] (1µM) and 99.07 % Bound in data set [4] (10µM). The affinity on KOR corresponds to a Ki of 0.6 nM. Besides, the “toxicity toward human hepatocytes” value in data set [3] is recorded as “significant toxicity”. Also, the “bound to both human and mouse plasma” value in data set [4] is given as 90–99%.
As to `COc1ccc(N2CCN(CCCNC(=O)Cn3c(=O)c4cccn4c4c(C)ccnc43)CC2)cc1` [4{13}, N-(3-(4-(4-Methoxyphenyl)piperazin-1-yl)propyl)-2-(1-methyl-6-oxopyrido[2,3-e]pyrrolo[1,2-a]pyrazin-5(6H)-yl)acetamide], the “PAMPA Pe” value is 2.7e-05 cm/s. Moreover, the “PAMPA Pe” value (pH 7.4) was 0.000757 cm/s. The same compound yielded a hepatic microsome stability in data set [5] of 7.3 % remaining. Moreover, the “plasma protein binding (% Bound)” value in data set [2] (1µM) was 88.46 % Bound. In addition, the “plasma protein binding (% Bound)” value in data set [2] (10µM) was found to be 80.07 % Bound. In data set [4], the “bound to both human and mouse plasma” value is recorded as 80–94%. The “plasma protein binding (% Bound)” value in data set [4] (1µM) amounted to 93.96 % Bound. For the same compound, the “plasma protein binding (% Bound)” value in data set [4] (10µM) is recorded as 88.54 % Bound.
With `Cc1ccc(S(=O)(=O)NCc2ccc(C(=O)NCCN(Cc3ccccc3)C(C)C)cc2)cc1` [3{1}, N-(2-(Benzyl(isopropyl)amino)ethyl)-4-((4-methylphenylsulfonamido)methyl)benzamide], the “PAMPA Pe” value was 1710–1940 ×10^−6 cm/s. In data set [2] (1µM), the “plasma protein binding (% Bound)” value is recorded as 98.90 % Bound. Further, the “plasma protein binding (% Bound)” value in data set [2] (10µM) is on record as 98.92 % Bound. For the same compound, in data set [4], the “bound to both human and mouse plasma” value was 90–99%. Moreover, in data set [4] (1µM), the “plasma protein binding (% Bound)” value was 99.67 % Bound. In addition, in data set [4] (10µM), the “plasma protein binding (% Bound)” value is 99.73 % Bound.
Regarding `Clc1ccc(CSc2nnc(-c3ccccn3)n2Cc2ccco2)cc1Cl` [2{8}], the Ki in data set [1] (read-out: Ki values for 11 non-opioid targets, weak binding affinity, PDSP panel) was 1000 to 10000 nM. For the same compound, the “plasma protein binding (% Bound)” value in data set [2] (1µM) turned out to be 99.80 % Bound; in data set [2] (10µM), 99.64 % Bound; in data set [4] (1µM), 99.75 % Bound; in data set [4] (10µM), 99.80 % Bound. Moreover, in data set [4], the “bound to both human and mouse plasma” value is given as 90–99%.
